Hits are enriched below; roughly 2.1% of the tested compounds scored in any of these assays.
B2AR ag: agonists of human beta-2 adrenergic receptor inducing internalization. Am2.2-beta2AR cells, FAP receptor internalization, flow cytometry. 340,000 tested, 0.43% active. response, % (no concentration beside the values). AID 504454. P07550;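 active = response above a set limit, near 3 SD of response in nonfluorescent compounds, cut at about 42% in these data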
Target sequence (P07550 whole entry, looked up): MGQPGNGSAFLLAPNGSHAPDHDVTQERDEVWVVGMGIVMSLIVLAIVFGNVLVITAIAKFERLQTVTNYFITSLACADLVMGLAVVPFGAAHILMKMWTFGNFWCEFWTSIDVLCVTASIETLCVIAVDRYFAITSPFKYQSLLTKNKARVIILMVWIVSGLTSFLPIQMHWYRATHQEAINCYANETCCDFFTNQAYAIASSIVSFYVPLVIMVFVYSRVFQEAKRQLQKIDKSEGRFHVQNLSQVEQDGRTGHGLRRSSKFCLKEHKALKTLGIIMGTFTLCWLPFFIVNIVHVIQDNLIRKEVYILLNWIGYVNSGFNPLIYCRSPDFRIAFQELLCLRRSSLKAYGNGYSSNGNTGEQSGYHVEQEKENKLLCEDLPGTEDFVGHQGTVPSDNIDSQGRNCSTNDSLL
H9c2 protect: myocardial damage modulation in H9c2 cells; H9c2 cardiomyocytes, H2O2 injury protection, ATPLite, 2 h; protection from H2O2 cell death, % at 20 µM; 360,000 tested, 0.63% active; AID 588492;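 active = compounds giving at least 50% protection of heart cells from peroxide-induced death in the single-dose screen, raw or plate-pattern-corrected value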
PfGluPho inh: PfG6PD (Plasmodium falciparum) enzyme inhibition; inhibition, % at 20 µM; PfGluPho enzyme, NADPH resazurin-diaphorase fluorescence; 350,000 tested, 0.78% active;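 active = inhibition reaching at least a set limit at 20 µM in the primary screen, cut at about 59% in these data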
UCH37 inh: inhibitors of human deubiquitinating enzyme UCH37 | Q9Y5K5 | purified proteasome/UCH37, Ub-AMC cleavage fluorescence | inhibition, % (no concentration beside the values) | 330,000 tested, 0.33% active | AID 588478;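 active = mean inhibition over replicate wells above about 20%, limit read from the data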
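Material: human UCH37 enzyme supplied as purified proteasome complex. Measure: % inhibition of Ub-AMC cleavage fluorescence. Medium: pH 7.4 Tris-HCl (50 mM) with ovalbumin, ATP-MgCl2, DTT. Times: 30 min preincubation with enzyme, 25 min cleavage at room temperature. Detection: AMC fluorescence intensity at 355/460 nm.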
HKDC1 inh: inhibitors of human hexokinase HKDC1; Q2TB90; recombinant HKDC1, G6PDH/diaphorase resazurin coupled fluorescence; inhibition, % at 20 µM; 340,000 tested, 0.16% active; AID 493160;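 active = inhibition above about 35% when tested at 20 µM, limit read from the data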
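Test system: Recombinant HKDC1 (HK5) hexokinase enzyme, produced in-house | Input: HKDC1 at 5 µg/mL | Buffer or medium: Tris pH 8.0 buffer with MgCl2, Tween-20, BSA, BME | Schedule: 90 min reaction incubation at room temperature, dark | Technique: Resazurin-to-resorufin fluorescence via G6PDH and diaphorase coupling, 525/613 nm | Controls: DMSO wells with and without enzyme mix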
aDG glyco act: increases alpha dystroglycan glycosylation. 360,000 tested, 0.22% active. Pro5-aDG cells, alpha-DG glycosylation AlphaScreen (IIH6); 0% Pro5, 100% B10-LARGE cell signal. activation, % at 10 µM. AID 624168;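 active = activation of at least 8% versus controls, or a plate z-score of at least 8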;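 also: Pro5 are CHO cells carrying HIG-tagged alpha-DG that lacks glycosylation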
Large screens that a line does not name were inactive.

Cc1cccc(NC(=O)COc2ccc(Br)cc2C=NO)c1	none (no result: B2AR ag, H9c2 protect, PfGluPho inh, HKDC1 inh, aDG glyco act)
Cc1cnc(C(=O)OCC(=O)N2c3ccccc3NC(=O)C2(C)C)cn1	none
CCCN1C(=O)C(=NOCC(=O)Nc2ccc(C(C)C)cc2)c2ccccc21	none (no result: B2AR ag, H9c2 protect, PfGluPho inh, HKDC1 inh, aDG glyco act)
O=C(COc1cc2oc(=O)c3c(c2cc1Cl)CCC3)Nc1ccc(CN2CCOCC2)cc1	B2AR ag 42.3
CN(C)c1ccc(/C=C(/NC(=O)c2ccccc2)C(=O)NN=Cc2ccc([N+](=O)[O-])c(O)c2)cc1	UCH37 inh 20.2 (no result: B2AR ag, H9c2 protect, PfGluPho inh, HKDC1 inh, aDG glyco act)
CCOC(=O)C1CCN(C(c2cc3ccc(C)c(C)c3[nH]c2=O)c2nnnn2C2CCCCC2)CC1 (stereo not given)	none
COc1ccc(O)c(/C=N/NC(=O)CSc2nnc(C)n2-c2ccccc2)c1	none (no result: UCH37 inh)
COc1ccc(-c2cc(C(=O)NNC(=O)c3csc(N4CCOCC4)n3)c3ccccc3n2)cc1	H9c2 protect 52.3
CCOc1ccc(C=NNc2cc(=O)n(C)c(=O)n2C)cc1	none (no result: B2AR ag, H9c2 protect, PfGluPho inh, HKDC1 inh, aDG glyco act)
Cc1ccc(C(C(=O)NC2CCCCC2)N2CCOCC2)cc1 (stereo not given)	none
CCn1c(/C=C/c2ccc(O)cc2)nc2ccccc2c1=O	none
COc1cc(-c2cc(C(=O)N3CCN(c4ccccn4)CC3)c3ccccc3n2)cc(OC)c1OC	H9c2 protect 64.6
COc1ccc(/C=N/NC(=O)c2nc(Cl)c(Cl)c(N)c2Cl)cc1COc1ccc(F)cc1F	none (no result: UCH37 inh)
CC(C)=CCc1c(O)ccc2c1OC(c1ccc(O)c(O)c1)CC2=O (stereo not given)	H9c2 protect 54
O=C(NN=Cc1ccc(N2CCOCC2)s1)c1ccc([N+](=O)[O-])cc1	H9c2 protect 62.7
Cc1ccc(CNC(=O)CCc2nc3ccccc3c(=O)[nH]2)cc1	H9c2 protect 50.7
CCOC(=O)C1=C(C)N=c2sc(=Cc3cccc([N+](=O)[O-])c3O)c(=O)n2C1c1ccccc1 (stereo not given)	none (no result: B2AR ag, H9c2 protect, PfGluPho inh, HKDC1 inh, aDG glyco act)
Cc1c(C(=O)NN=Cc2cccs2)nnn1-c1nonc1N	none (no result: B2AR ag, H9c2 protect, PfGluPho inh, HKDC1 inh, aDG glyco act)
CCN(CC)C(=O)C1CCCN(c2ccc([N+](=O)[O-])cc2C=NNC(=O)c2cccc(O)c2)C1 (stereo not given)	none (no result: B2AR ag, H9c2 protect, PfGluPho inh, HKDC1 inh, aDG glyco act)
CN(C)S(=O)(=O)n1cc(/C=C(\NC(=O)c2ccccc2F)C(=O)NCCN2CCOCC2)c2ccccc21	H9c2 protect 75.3 (no result: B2AR ag, UCH37 inh, HKDC1 inh)
Cc1cc(=O)oc2ccc(OCC(=O)N(Cc3ccc(F)cc3)Cc3ccco3)cc12	B2AR ag 60.9
O=C(CSc1nnc(-c2ccccc2)c(-c2ccccc2)n1)Nc1ncc(Cl)cc1Cl	none
O=C(O)c1cc2c(cn1)[nH]c1ccccc12	none (no result: UCH37 inh)
CN(C)c1ccc(/C=C(\NC(=O)c2ccccc2)C(=O)N/N=C/c2ccc(C(=O)O)cc2)cc1	none (no result: UCH37 inh)
O=C(Cn1[nH]c(=O)c2ccccc2c1=O)N1CCN(S(=O)(=O)c2ccc(Cl)cc2)CC1	H9c2 protect 74.1
COc1ccccc1C(=O)COC(=O)Cn1[nH]c(=O)c2ccccc2c1=O	H9c2 protect 53
CCOC(=O)c1ccccc1OCc1cc(/C=N/NC(=O)c2cccnc2)ccc1OC	H9c2 protect 55 (no result: UCH37 inh)
CC(C)CN(C(=O)CSc1ncnc2ccccc12)C1CCS(=O)(=O)C1 (stereo not given)	none
O=C(N/N=C/c1ccc(O)c(O)c1O)/C(=C/c1ccc([N+](=O)[O-])cc1)NC(=O)c1ccccc1	H9c2 protect 60.9, PfGluPho inh 83.8 (no result: UCH37 inh)
CON=Cc1ccc(N2CCCC2)c([N+](=O)[O-])c1	none (no result: B2AR ag, H9c2 protect, PfGluPho inh, HKDC1 inh, aDG glyco act)
Cn1c(=O)c2c(nc(NCc3ccco3)n2CCc2ccccc2)n(C)c1=O	none
Cc1c(Cl)cccc1NC(=O)CNC(=O)CCCc1nc2ccccc2c(=O)[nH]1	none
O=c1[nH]c(-c2cccnc2)nc2ccccc12	H9c2 protect 47
O=C(O)CCc1ccc(-c2ccccc2)o1	PfGluPho inh 66.1
O=C(COC(=O)Cc1n[nH]c(=O)c2ccccc12)NNC(=O)c1ccccc1	none
Nc1nnnn1N=Cc1ccccc1OCc1ccccc1	none (no result: B2AR ag, H9c2 protect, PfGluPho inh, HKDC1 inh, aDG glyco act)
COc1ccc2c(c1)c(C(C)=O)c(C)n2-c1ccc(C(C)=O)cc1	none
COc1ccc(/C=N/NC(=O)c2nc(Cl)c(Cl)c(N)c2Cl)cc1COc1ccccc1F	B2AR ag 50 (no result: UCH37 inh)
C/C(=N\Nc1nnc2c3ccccc3n(C)c2n1)c1ccc(C)o1	H9c2 protect 69.6 (no result: UCH37 inh)
COc1ccccc1OCC(=O)Nc1nc(-c2ccc(S(=O)(=O)N3CCOCC3)cc2)cs1	none
O=C(CC=NOCc1c(Cl)cccc1Cl)c1ccccc1	none (no result: B2AR ag, H9c2 protect, PfGluPho inh, HKDC1 inh, aDG glyco act)
Cc1cc(NC(=O)COC(=O)Cn2[nH]c(=O)c3ccccc3c2=O)c([N+](=O)[O-])cc1C	H9c2 protect 93 (no result: UCH37 inh)
CC(=NNC(=O)c1sccc1-n1cccc1)c1cccs1	none (no result: B2AR ag, H9c2 protect, PfGluPho inh, HKDC1 inh, aDG glyco act)

High-throughput results from PubChem BioAssay.
